# From PubChem
# A selection: hits, their analogues and other compounds. The true share with any hit is near 3.5%.
# MrgX1 ag – agonists of human MrgX1 receptor, primary screen, HEK293 cells, Fluo-4 calcium flux. 0.44% of 310,000 active. Mas-related G-protein coupled receptor member X1 (Homo sapiens), Q96LB2. B-score at 10 µM. Fluo-4 calcium fluorescence, agonist mode; stronger effect = higher value;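 active means calcium response B-score plate-corrected fluorescence ratio at least 3 library SD, with starting fluorescence B-score inside 5 SD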
# Target sequence (Q96LB2 whole entry, looked up): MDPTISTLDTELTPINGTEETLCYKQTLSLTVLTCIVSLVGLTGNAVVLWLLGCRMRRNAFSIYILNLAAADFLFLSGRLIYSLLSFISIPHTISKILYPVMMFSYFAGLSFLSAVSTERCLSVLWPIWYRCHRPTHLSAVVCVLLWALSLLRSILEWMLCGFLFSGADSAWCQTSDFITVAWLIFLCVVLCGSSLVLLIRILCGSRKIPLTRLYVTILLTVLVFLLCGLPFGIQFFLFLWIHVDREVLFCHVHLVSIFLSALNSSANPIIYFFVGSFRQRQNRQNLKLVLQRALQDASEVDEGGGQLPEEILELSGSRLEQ
#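 Material – MrgX1-expressing HEK293 cells · Input – 15,000 cells seeded per well · Dosing – compound as first of three additions · Times – overnight seeding, then 1 h dark dye loading · Measured by – kinetic Fluo-4 NW fluorescence of intracellular calcium · Read-out – B-scored fluorescence response ratio · Benchmarks – positive and negative control wells on each plate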
# MrgX1 PAM – positive allosteric modulators of MrgX1, primary screen, HEK293 cells, Fluo-4 calcium flux. FDSS; stronger effect = higher value. 0.63% of 310,000 active. B-score at 10 µM. Mas-related G-protein coupled receptor member X1 (Homo sapiens), Q96LB2;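 active means plate-corrected calcium response at least 3 library SD above typical, normal starting fluorescence, not activating the receptor alone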;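 further: compound read alongside a low EC10 to EC30 dose of BAM8-22 agonist; peak minus trough fluorescence over baseline measured at the second addition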
# RGS4 act – RGS4 potentiators or activators, primary screen, cell-based, HEK293 M3R inducible RGS4, calcium flux; 0.92% of 310,000 active; carbachol calcium flux Fluo4; stronger effect = lower value; B-score at 10 µM;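 active means B-score of the integrated calcium signal more than 4 SD below the library mean, with starting fluorescence not abnormally high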;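 further: negative B-score means reduced calcium response which marks RGS4 activation or potentiation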
#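 Also added: carbachol at ECmax as muscarinic agonist stimulus; Assay system: HEK293 cells with stable M3R and inducible RGS4; Timing: overnight RGS4 induction, 30 min dye load 37 °C, 20 min compound RT; Measured by: Fluo4-AM (2 µM) calcium-flux fluorescence, kinetic read.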
# MrgX1 antagonist – antagonists of human MrgX1 receptor, primary screen, HEK293 cells, Fluo-4 calcium flux | Mas-related G-protein coupled receptor member X1 (Homo sapiens), Q96LB2 | BAM8-22 antagonism; stronger effect = lower value | B-score at 10 µM | 1.3% of 310,000 active | AID 588676, 2011;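 active means calcium-response B-score plate-corrected more than 3 library SD below zero, starting fluorescence within 5 deviations, no agonist response on first addition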;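 further: peak minus trough fluorescence over baseline after final BAM8-22 challenge near maximal dose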
# RGS4 block – RGS4 inhibitors, primary screen, cell-based, HEK293 M3R inducible RGS4, calcium flux | Regulator of G-protein signaling 4 (Homo sapiens), P49798 | Fluo-4 calcium flux; stronger effect = higher value; triggered by carbachol at its EC20 | B-score at 10 µM | 0.45% of 310,000 active | AID 463165, 2010;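 active means B-score, a plate-corrected calcium signal, over three deviations above library mean, with baseline fluorescence within five deviations of library mean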;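 further: RGS4 expression induced by doxycycline in cells with stable M3 receptor; B-score is computed from the integrated fluorescence ratio over baseline after carbachol; higher B-score means a larger calcium signal and so more RGS4 inhibition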
# An asterisk follows results filed as active; i = inactive; x = no result given.
SMILES,MrgX1 ag,MrgX1 PAM,RGS4 act,MrgX1 antagonist,RGS4 block
COC(=O)CN1C2(C#N)CCCCC2CC2CCCCC21C#N (configuration not stated),i,i,i,i,i
CC[n+]1c(/C=C/Nc2ccccc2)oc2ccc(OC)cc21,i,i,i,-7.4*,i
COc1cc(/C=N/NC(N)=S)ccc1OCC(=O)Nc1ccc(C)cc1,i,i,i,-5.5*,i
COc1cc(/C=N/NC(=O)C23CC4CC(CC(C4)C2)C3)cc(Br)c1O,i,i,i,i,i
CCC1=NN(C(=O)c2ccc([N+](=O)[O-])cc2)C(O)(c2ccccc2)C1 (configuration not stated),i,14*,i,i,i
Cc1ccc(S(=O)(=O)N(C)c2ccc(OCC(=O)NCC3(N(C)C)CCCCC3)cc2)cc1,i,i,i,i,i
CN(C)S(=O)(=O)c1cccc(-c2nn(-c3ccccc3)cc2/C=C2\SC(=S)NC2=O)c1,i,17*,x,i,x
Cc1cc(C)n(C(=O)c2c([N+](=O)[O-])c(C)nn2C)n1,i,i,i,-7.7*,i
N#CC(C(=O)NC1CC1)c1nc2ccccc2nc1N1CCCC1 (configuration not stated),i,i,i,i,i
CCOCCCNC(=S)N(CCCN(C)C)Cc1cc2cc3c(cc2[nH]c1=O)OCCO3,i,i,i,i,i
CCC(=O)C1CCCN(C(=O)c2ccc3nc(-c4cccc(OC)c4)oc3c2)C1 (configuration not stated),i,i,i,i,i
CCNc1cc(N2CCN(S(=O)(=O)c3ccc4c(c3)CCCC4)CC2)ccc1[N+](=O)[O-],i,i,i,-7.5*,i
O=C(Nc1ccc(Br)c(C(F)(F)F)c1)c1ccc(C(F)(F)F)cc1,i,i,i,-7.2*,i
CCCc1cc(-c2nc(N)ncc2-c2ccc3c(c2)OCCCO3)c(O)cc1OC,i,i,-9.2*,i,i
O=[N+]([O-])c1ccc(-c2ccc(/C=N/Nc3nc(NCc4ccccc4)nc(N4CCOCC4)n3)o2)cc1,i,13*,i,i,i
COC(=O)c1cc(NS(=O)(=O)c2ccc(Cl)c(N3C(=O)c4ccc(C(=O)O)cc4C3=O)c2)cc(C(=O)OC)c1,i,9.9*,i,i,i
CCCCc1cn([C@@H](CCCCN)C(=O)N2CCNCC2)nn1,i,i,i,i,i
COc1cc(NC(=O)Cc2cccs2)cc(OC)c1,i,i,i,i,i
CCOc1cc2c(cc1/C=C/c1noc(C)c1[N+](=O)[O-])OC(C)C2 (configuration not stated),41*,i,i,i,i
N#CCC(N)=C(C#N)C#N,i,i,i,-7.2*,i
Cc1nc(S/C(=C/c2ccc(-c3cc(Cl)ccc3C)o2)C(=O)O)n[nH]1,i,i,i,-5*,i
COc1ccc(CCNC(=O)CC(c2ccccc2)c2cccc(C)c2O)cc1OC (configuration not stated),i,i,i,-5.9*,i
O=C(NCc1ccccc1)c1ccc2c(=O)n3c(nc2c1)CCCCC3,i,i,i,i,i
COC(=O)c1c(N2C(=O)Nc3ccccc3N2O)sc2c1CCCC2,i,i,i,i,i
Cc1cc(/C=C2\SC(=S)N(C)C2=O)c(C)n1-c1cccc(O)c1,i,i,i,-5.7*,i
CCc1cc2c(-c3ccccc3)cc(=O)oc2c(CN2CCOCC2)c1O,43*,i,i,i,i
